Assay results from ChEMBL document CHEMBL3608231, “Eremophilane Sesquiterpenes and Polyketones Produced by an Endophytic Guignardia Fungus from the Toxic Plant Gelsemium elegans” (J Nat Prod, 2015).
Calls of active or inactive are those of the source.

Key:
Type in all cases: functional, cell-based
A2780 = test: Cytotoxicity against human A2780 cells after 72 hrs by MTT assay
In short: (§1)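 Cells kept in RPMI 1640 with 10% FBS in 96-well plates, 24 h at 37 °C, then samples added from DMSO solution at final 10 μM. Growth assessed after 72 h by MTT (4 h at 37 °C), formazan dissolved in DMSO, absorbance at 570 nm. Camptothecin as positive control.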

HCT-8 = test: Cytotoxicity against human HCT8 cells after 72 hrs by MTT assay; in short: as §1
HCT-116 = test: Cytotoxicity against human HCT116 cells after 72 hrs by MTT assay; in short: as §1
A549 = test: Cytotoxicity against human A549 cells after 72 hrs by MTT assay; in short: as §1
Bel-7402 = test: Cytotoxicity against human Bel7402 cells after 72 hrs by MTT assay; in short: as §1
BGC-823 = test: Cytotoxicity against human BGC823 cells after 72 hrs by MTT assay; in short: as §1

Measured: Activity

C[C@H]1CCC(=O)O[C@@H]2C(=O)c3c(O)cccc3O[C@H]21
inactive: all assays above

C=C(C)[C@@H]1C[C@@]2(C)C(=CC1=O)[C@@H](O)[C@H](O)[C@H](O)[C@@H]2C
inactive: all assays above

CC(=O)O[C@H]1[C@@H](O)CC2=CC(=O)C(O)=C[C@]2(C)[C@H]1C
inactive: all assays above

C=C(C(C)=O)C(=C\c1cccc(C)c1N)/C(=C/O)CC
inactive: all assays above

C=C(C)[C@@H]1C[C@@]2(C)C(=CC(=O)C[C@@H]2C)C[C@H]1O
inactive: all assays above

CC(C)=C1C[C@@]2(C)C(=CC1=O)[C@@H](O)[C@H](O)[C@H](O)[C@@H]2C
inactive: all assays above

C=C1CC[C@H]2C(C)(C)CCC[C@]2(C)[C@H]1C[C@@]12O[C@@H]1[C@H](O)C(CO)=CC2=O
inactive: all assays above

C=C(C)[C@@H]1CC[C@@]2(C)OC3=C(C[C@@H]12)C(=O)[C@@H]1C[C@@]3(O)CO1
inactive: all assays above

C=C(C)[C@H]1C[C@@]2(C)C(=CC1=O)[C@H](O)[C@H](O)C[C@@H]2C
inactive: all assays above
